For test [1], the target named is T1, Orotidine phosphate decarboxylase (Plasmodium falciparum, UniProt Q8T6J6).
T1 sequence (Q8T6J6 whole entry): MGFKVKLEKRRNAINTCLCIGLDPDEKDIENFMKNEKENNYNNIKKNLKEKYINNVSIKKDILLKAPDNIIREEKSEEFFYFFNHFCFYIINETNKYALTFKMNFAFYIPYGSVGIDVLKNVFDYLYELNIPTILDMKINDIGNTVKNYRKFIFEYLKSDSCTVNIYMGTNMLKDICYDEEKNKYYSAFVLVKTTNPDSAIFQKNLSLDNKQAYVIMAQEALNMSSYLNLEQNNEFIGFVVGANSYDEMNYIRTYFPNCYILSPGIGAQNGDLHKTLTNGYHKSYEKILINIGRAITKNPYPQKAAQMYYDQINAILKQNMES
Nature of the test: Inhibition of Plasmodium falciparum ODCase by isothermal titration calorimetry. In outline:
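Recombinant P. falciparum enzyme, preincubated overnight at room temperature in 50 mM Tris, 40 mM NaCl, 20 mM DTT. ITC at 37 °C in 50 mM Tris, 20 mM DTT, pH 7.5, with 60 nM enzyme and 12 μM substrate. Substrate injection into enzyme–inhibitor mix started the reaction. Triplicate runs; competitive Ki derived from rate versus [S] and double-reciprocal plots.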

In test [2] the target is T2, Uridine 5'-monophosphate synthase (Homo sapiens, UniProt P11172).
T2 sequence (P11172 whole entry): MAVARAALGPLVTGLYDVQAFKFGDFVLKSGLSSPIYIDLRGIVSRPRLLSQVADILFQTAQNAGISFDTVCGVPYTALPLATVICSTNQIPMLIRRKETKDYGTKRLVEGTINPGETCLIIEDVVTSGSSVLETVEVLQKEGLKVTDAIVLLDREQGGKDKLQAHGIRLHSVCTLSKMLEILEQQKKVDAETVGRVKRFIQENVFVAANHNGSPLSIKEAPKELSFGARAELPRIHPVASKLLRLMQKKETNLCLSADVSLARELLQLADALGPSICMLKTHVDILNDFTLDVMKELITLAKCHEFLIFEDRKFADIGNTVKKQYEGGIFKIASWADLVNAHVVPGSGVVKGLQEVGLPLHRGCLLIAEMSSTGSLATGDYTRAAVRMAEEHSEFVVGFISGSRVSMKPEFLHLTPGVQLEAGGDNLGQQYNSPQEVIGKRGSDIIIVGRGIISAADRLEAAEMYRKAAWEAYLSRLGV
Nature of the test: Inhibition of human ODCase by isothermal titration calorimetry. A digest of the protocol: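 Recombinant human enzyme, preincubated overnight at room temperature in 50 mM Tris, 40 mM NaCl, 20 mM DTT. Substrate injection into enzyme–inhibitor mix started the reaction. Triplicates; competitive Ki from rate versus [S] and double-reciprocal analysis.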
(In ITC the heat of successive injections is recorded.)

Test [3] addresses Orotidine 5'-phosphate decarboxylase (Methanobacterium thermoautotrophicum, UniProt O26232). Briefly: Inhibition of Methanobacterium thermoautotrophicum ODCase by isothermal titration calorimetry. On the set-up: species or system Methanothermobacter thermautotrophicus. In outline:
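Recombinant M. thermoautotrophicum enzyme, preincubated overnight at room temperature in 50 mM Tris, 40 mM NaCl, 20 mM DTT. Activity read by ITC at 55 °C in 50 mM Tris, 20 mM DTT, pH 7.5, with 20 nM enzyme and 40 μM substrate; inhibitor 0–100 μM. Substrate injection into enzyme–inhibitor mix started the reaction. Triplicates; competitive Ki from rate versus [S] and double-reciprocal plots.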

The subject of another test is Plasmodium falciparum. Nature of the test: Antimalarial activity against Plasmodium falciparum incubated for 48 hrs by fluorescence-based SYBR-green assay. Format: functional, organism-based. A digest of the protocol: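 P. falciparum ItG line grown in human O erythrocytes in RPMI 1640 with 10% human serum and 50 μM hypoxanthine. Compound stock was 10 mg/mL in RPMI, filter-sterilized, then serially diluted up to 500 μg/mL with constant parasite numbers. Plates were held 48 h under 3% CO2/2% O2/95% N2 and read by SYBR Green/Triton X-100 fluorescence. Quadruplicates; IC50 by nonlinear regression of dose–response.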

In brackets after ≈: the same amount, converted by molar mass.

Chain of Orotidine 5'-phosphate decarboxylase (O26232 whole entry): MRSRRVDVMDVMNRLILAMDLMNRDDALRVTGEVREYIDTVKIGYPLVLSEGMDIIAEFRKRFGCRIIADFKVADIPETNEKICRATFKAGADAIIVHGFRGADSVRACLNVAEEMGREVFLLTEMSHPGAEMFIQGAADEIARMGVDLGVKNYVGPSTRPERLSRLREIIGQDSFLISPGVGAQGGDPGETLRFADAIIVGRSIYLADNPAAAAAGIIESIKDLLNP

With `O=c1nc(NO)ccn1[C@@H]1O[C@H](COP(=O)(O)O)[C@@H](O)[C@H]1O`, the Ki (in general, a dissociation constant, usually derived from enzyme kinetics or from competition with a known ligand) in test [1] is > 1000 µM. With `Nc1ccn([C@@H]2O[C@H](COP(=O)(O)O)[C@@H](O)[C@H]2O)c(=O)n1`, the values for the Ki in test [2], in test [3] and in test [1] were 1400 µM, 1200 µM and > 10000 µM, respectively. On to `Nc1ccn([C@@H]2O[C@H](CO)[C@@H](O)[C@H]2O)c(=O)[n+]1[O-]`, for which the IC50 (as a rule, the concentration that gives 50% inhibition) in the test with Plasmodium falciparum was determined as 411 mg/L (≈ 1590 µM). `O=c1ccn([C@@H]2O[C@H](COP(=O)(O)O)[C@@H](O)[C@H]2O)c(=O)[nH]1`: the Ki in test [2] is 220 µM; in test [3], 330 µM; in test [1] it was 210 µM. `O=c1nc(NO)ccn1[C@@H]1O[C@H](CO)[C@@H](O)[C@H]1O` [N-HYDROXYCYTIDINE] registered an IC50 in the test with Plasmodium falciparum of 610 mg/L (≈ 2350 µM). As for `Nc1ccn([C@@H]2O[C@H](COP(=O)(O)O)[C@@H](O)[C@H]2O)c(=O)[n+]1[O-]`, the Ki in test [3] stood at 11.1 µM; in test [1], 22.1 µM.

The record behind these values is ChEMBL document CHEMBL2177049, “Novel cytidine-based orotidine-5'-monophosphate decarboxylase inhibitors with an unusual twist” (J Med Chem, 2012).
